Activity calls are given as the source filed them. The rule behind the calls is not given here.
Key:
MDA-MB-468 = assay: Cytotoxicity against human MDA-MB-468 cells assessed as growth inhibition after 4 days by XTT assay; format: functional, cell-based; conditions: MDA-MB-468, 96 h
Summary of the method: (§1)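 Cells kept in low-glucose DMEM with 10% FBS and 1% penicillin-streptomycin, seeded in 96-well plates the day before treatment. Compound exposure lasted four days, and the XTT cell proliferation kit was read on day 6 after drug addition. Dose-response cytotoxicity was measured in triplicate sets.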

[1] = target: T1, DNA repair protein RAD51 homolog 1 (Homo sapiens) (UniProt Q06609); assay: Inhibition of RAD51 in human HeLa cells expressing DR-GFP assessed as reduction of homologous recombination frequency at 10 to 20 uM after 24 hrs by I-SceI inducible gene conversion assay; format: cell-based
T1 sequence (whole entry): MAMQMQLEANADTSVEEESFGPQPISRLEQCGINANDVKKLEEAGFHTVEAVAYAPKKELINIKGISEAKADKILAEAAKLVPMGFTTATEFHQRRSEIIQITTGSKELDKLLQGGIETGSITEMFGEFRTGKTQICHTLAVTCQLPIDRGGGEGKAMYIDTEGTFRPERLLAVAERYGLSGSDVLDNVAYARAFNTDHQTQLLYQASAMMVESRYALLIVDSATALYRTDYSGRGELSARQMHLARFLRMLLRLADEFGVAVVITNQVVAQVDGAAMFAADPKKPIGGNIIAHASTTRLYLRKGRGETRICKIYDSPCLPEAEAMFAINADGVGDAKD
Summary of the method: (§2)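 HeLa cells stably carrying DR-GFP (puromycin 2 µg/mL selection) were transiently transfected with I-SceI vector pCBASce for 24 h to induce DSBs. They were then treated with DMSO or compound at 10 or 20 µM for another 24 h. GFP-positive percentage was measured by flow cytometry as means±SD from three independent experiments.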

[2] = target: T1, DNA repair protein RAD51 homolog 1 (Homo sapiens); assay: Inhibition of RAD51 (unknown origin) multimerization by gel filtration method
Summary of the method: (§3)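 Purified RAD51 (3.2 µg) preincubated with compound at 1:10 protein:compound molar ratio, 15 min at 37°C. Then 15 min in 50 mM triethanolamine-HCl pH 7.5, 0.5 mM Mg(OAc)2, 1 mM DTT, 2 mM ATP, 100 µg/ml BSA. Run on Superdex 200 PC 3.2/30 gel filtration in the same buffer. 50 µl fractions dot-blotted onto PVDF and probed with anti-RAD51 mAb 14B4.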

T47D = assay: Cytotoxicity against human T47D cells assessed as growth inhibition after 4 days by XTT assay; format: functional, cell-based; conditions: 96 h
MDA-MB-361 = assay: Cytotoxicity against human MDA-MB-361 cells assessed as growth inhibition after 4 days by XTT assay; format: functional, cell-based; conditions: MDA-MB-361, 96 h; summary of the method: as §1
[3] = Cytotoxicity against human MCF10A cells assessed as growth inhibition after 4 days by XTT assay; format: cell-based; conditions: MCF-10A, 96 h
MDA-MB-435 = assay: Cytotoxicity against human MDA-MB-435 cells assessed as growth inhibition after 4 days by XTT assay; format: functional, cell-based; conditions: MDA-MB-435, 96 h; summary of the method: as §1
U2OS = assay: Cytotoxicity against human U2OS cells assessed as growth inhibition after 4 days by XTT assay; format: functional, cell-based; conditions: 96 h; summary of the method: as §1
[4] = Cytotoxicity against human Hs578T cells assessed as growth inhibition after 4 days by XTT assay; format: functional, cell-based; conditions: Hs-578T, 96 h; summary of the method: as §1
T98G = assay: Cytotoxicity against human T98G cells assessed as growth inhibition after 4 days by XTT assay; format: functional, cell-based; conditions: 96 h; summary of the method: as §1
K562 = assay: Cytotoxicity against human K562 cells assessed as growth inhibition after 4 days by XTT assay; format: functional, cell-based; conditions: K562, 96 h
[5] = Selectivity ratio of IC50 for human MCF10A cells to IC50 for human T98G cells; format: ADME, cell-based, MCF-10A; conditions: MCF10A cells versus T98G cells
MDA-MB-231 = assay: Cytotoxicity against human MDA-MB-231 cells assessed as growth inhibition after 4 days by XTT assay; format: functional, cell-based; conditions: MDA-MB-231, 96 h; summary of the method: as §1
[6] = target: T1, DNA repair protein RAD51 homolog 1 (Homo sapiens); assay: Inhibition of RAD51 in human HeLa cells expressing DR-GFP assessed as reduction of homologous recombination frequency after 24 hrs by I-SceI inducible gene conversion assay; format: cell-based; summary of the method: as §2
HeLa = assay: Cytotoxicity against human HeLa cells assessed as growth inhibition after 4 days by XTT assay; format: functional, cell-based; conditions: 96 h
[7] = target: T1, DNA repair protein RAD51 homolog 1 (Homo sapiens); assay: Inhibition of RAD51 (unknown origin) multimerization at 1:10 M ratio of protein to compound after 15 mins by gel filtration method; summary of the method: as §3
[8] = Selectivity ratio of IC50 for human MCF10A cells to IC50 for human T47D cells; format: ADME, cell-based, MCF-10A; conditions: MCF10A cells versus T47D cells
MCF7 = assay: Cytotoxicity against human MCF7 cells assessed as growth inhibition after 4 days by XTT assay; format: functional, cell-based; conditions: MCF7, 96 h; summary of the method: as §1

SMILES | IC50 (MDA-MB-468) [µM] | further results
O=S(=O)(Cc1ccccc1F)N1CCc2ccccc2[C@@H]1c1c[nH]c2ccccc12 | 12.7 | –
COc1cc2c(C3c4ccccc4C=CN3S(=O)(=O)Cc3ccccc3)c[nH]c2cn1 (racemic) | 12.7 | –
O=S(=O)(Cc1ccc(C(F)(F)F)cc1)N1CCc2ccccc2[C@H]1c1c[nH]c2ccccc12 | 20.7 | –
O=S(=O)(Cc1ccccc1C(F)(F)F)N1CCc2ccccc2[C@@H]1c1c[nH]c2ccccc12 | 14.8 | –
O=S(=O)(Cc1ccc(C(F)(F)F)cc1)N1CCc2ccccc2[C@@H]1c1c[nH]c2ccccc12 | 13.6 | –
O=S(=O)(Cc1ccccc1F)N1CCc2ccccc2[C@H]1c1c[nH]c2ccccc12 | 19.2 | –
O=S(=O)(Cc1cccc(F)c1)N1CCc2ccccc2[C@H]1c1c[nH]c2ccccc12 | 17.2 | –
O=S(=O)(Cc1ccccc1)N1CCc2ccccc2[C@H]1c1n[nH]c2ccccc12 | 14.3 | –
O=S(=O)(Cc1ccccc1)N1C=Cc2ccccc2C1c1c[nH]c2ccccc12 (racemic) | 14.8 | inhibition [1]: Active; inhibition [2]: Active
Nc1ncc([C@@H]2c3ccccc3CCN2S(=O)(=O)Cc2ccccc2)s1 | > 25 | –
O=S(=O)(Cc1cccc(F)c1)N1CCc2ccccc2[C@@H]1c1c[nH]c2ccccc12 | 14.2 | –
O=S(=O)(Cc1ccccc1)N1C=Cc2ccccc2C1c1c[nH]c2ncccc12 (racemic) | 6.2 | –
O=S(=O)(Cc1ccccc1)N1Cc2ccccc2[C@@H]1c1c[nH]c2ccccc12 | – | IC50 (T47D): 6.3 µM; IC50 (MDA-MB-361): 4.5 µM; IC50 [3]: > 30 µM; IC50 (MDA-MB-435): 4 µM; IC50 (U2OS): 4.7 µM; IC50 [4]: 4.9 µM; IC50 (T98G): 9.5 µM; IC50 (K562): 3.6 µM; selectivity ratio [5]: > 3.2; IC50 (MDA-MB-231): 3.5 µM; inhibition [6]: Dose-dependent effect; IC50 (HeLa): 3.6 µM; inhibition [7]: Active; selectivity ratio [8]: > 4.8; IC50 (MCF7): 3.1 µM
O=S(=O)(Cc1ccccc1)N1Cc2ccccc2[C@H]1c1c[nH]c2ccccc12 | > 12 | –
O=S(=O)(Cc1ccc(F)cc1)N1CCc2ccccc2[C@H]1c1c[nH]c2ccccc12 | 25.7 | –
COc1nccc2c(C3c4ccccc4C=CN3S(=O)(=O)Cc3ccccc3)c[nH]c12 (racemic) | 6.3 | –
O=S(=O)(Cc1ccccc1)N1CCc2ccccc2[C@H]1c1c[nH]c2ccccc12 | 13.2 | –
O=S(=O)(Cc1cccc(C(F)(F)F)c1)N1CCc2ccccc2[C@H]1c1c[nH]c2ccccc12 | 22.2 | –
O=S(=O)(Cc1ccccc1)N1CCc2ccccc2[C@@H]1c1c[nH]c2ccccc12 | 11.7 | –
O=S(=O)(Cc1cccc(C(F)(F)F)c1)N1CCc2ccccc2[C@@H]1c1c[nH]c2ccccc12 | 11.1 | –
O=S(=O)(Cc1ccccc1)N1CCc2ccccc2[C@@H]1c1n[nH]c2ccccc12 | 9.5 | –
O=S(=O)(Cc1ccccc1)N1CC=Cc2ccccc2[C@@H]1c1c[nH]c2ccccc12 | 14.7 | –
O=S(=O)(Cc1ccc(F)cc1)N1CCc2ccccc2[C@@H]1c1c[nH]c2ccccc12 | 11.2 | –
O=S(=O)(Cc1ccccc1C(F)(F)F)N1CCc2ccccc2[C@H]1c1c[nH]c2ccccc12 | 16.7 | –
O=S(=O)(Cc1ccccc1)N1CC=Cc2ccccc2[C@H]1c1c[nH]c2ccccc12 | > 50 | –
